Measurements from different studies.
Compare with care: the assays were run in different laboratories.
Read-out: cell growth or viability

CC(C)C[C@H](NC(=O)[C@H](Cc1ccccc1)NC(=O)c1cnccn1)B(O)O  IC50 (J82; ATP luminescence): 10 nM
N[C@H]1CC[C@H](N[C@@H]2C[C@H]2c2ccccc2)CC1  EC50 (TF-1a; resazurin; 96 h): 0.09 nM
Cc1nc(NC(=O)N2CCC[C@H]2C(N)=O)sc1-c1ccnc(C(C)(C)C(F)(F)F)c1  EC50 (HCC1954; 5 days): 1130 nM
CN1CCN(C(=O)[C@H](CCCN[C@@H]2C[C@H]2c2ccc(F)cc2)NC(=O)c2ccc(-n3ccnn3)cc2)CC1  EC50 (TF-1a; resazurin; 96 h): 31.1 nM
CC(=O)Nc1cccc(-n2c(=O)n(C3CC3)c(=O)c3c(Nc4ccc(I)cc4F)n(C)c(=O)c(C)c32)c1  viability (SW-620; resazurin; 1.56 nM, 72 h): 56.3%
Nc1ccn([C@@H]2O[C@H](CO)[C@@H](O)[C@@H]2O)c(=O)n1  inhibition (FaDu; CCK-8; 40 nM, 96 h): 50%
COc1cc(Nc2nccc(-c3cnn4nc(OC)ccc34)n2)cc(C(F)(F)F)c1  IC50 (SAOS-2; ATP luminescence): 320 nM
COc1ccc2c(c1OC)C(=O)O[C@@H]2[C@H]1c2c(cc3c(c2OC)OCO3)CCN1C  IC50 (FaDu; 72 h): 15200 nM
C[C@]12CC[C@@H]3c4ccc(O)cc4CC[C@H]3[C@@H]1CC[C@@H]2O  EC90 (CAPAN-1; ATP luminescence; 72 h): 213000 nM
C/C(=N\NC(=O)c1cccc(S(=O)(=O)N2CCN(C)CC2)c1)c1cc(Cl)ccc1O  EC50 (TF-1a; resazurin; 96 h): 1260 nM
CC1(C)C(=O)NC2=C1C(=O)C(=O)c1ccccc12  IC50 (FaDu; 72 h): 4200 nM
